pIC50: −log10 of the molar value. Active and inactive are the calls of the source. The rule behind the calls is not given here.
What was measured:
DNA [1] = test: Binding affinity to calf […] DNA assessed as thermal stability in cacodylate buffer at 12 uM; format: nucleic-acid assay
DNA [2] = test: Binding affinity to calf […] DNA assessed as thermal stability in cacodylate buffer containing 0.1 M NaCl at 12 uM; format: nucleic-acid assay
BT-474 [3] = test: Antiproliferative activity against human BT474 cells after 72 hrs; format: functional, cell-based; conditions: BT-474, 72 h
SK-BR-3 = test: Antiproliferative activity against human SKBR3 cells after 72 hrs; format: functional, cell-based; conditions: SK-BR-3, 72 h
Outline: (§1)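 Cells grown in DMEM with 10% calf serum and 1 mM pyruvate, seeded at 5000 cells/well, left 24 h, then given increasing concentrations from DMSO stock in triplicate (DMSO-only controls) for 72 h. CellTiter 96 aqueous one-solution reagent added for 3 h at 37 °C, A540 read. IC50 taken as the concentration halving cell number versus controls, from triplicate means.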

T47D = test: Antiproliferative activity against human T47D cells after 72 hrs; format: functional, cell-based; outline: as §1
DNA [4] = test: Binding affinity to calf thymus DNA assessed as thermal stability in BPE buffer at 2 uM; format: nucleic-acid assay; conditions: Bos taurus
Caspase-7 (Homo sapiens) = molecular target: T1, Caspase-7 (Homo sapiens) (UniProt P55210); test: Increase in caspase 7 activation in human SKBR3 cells at 20 uM after 24 hrs; format: cell-based; conditions: SK-BR-3
T1 sequence (whole entry): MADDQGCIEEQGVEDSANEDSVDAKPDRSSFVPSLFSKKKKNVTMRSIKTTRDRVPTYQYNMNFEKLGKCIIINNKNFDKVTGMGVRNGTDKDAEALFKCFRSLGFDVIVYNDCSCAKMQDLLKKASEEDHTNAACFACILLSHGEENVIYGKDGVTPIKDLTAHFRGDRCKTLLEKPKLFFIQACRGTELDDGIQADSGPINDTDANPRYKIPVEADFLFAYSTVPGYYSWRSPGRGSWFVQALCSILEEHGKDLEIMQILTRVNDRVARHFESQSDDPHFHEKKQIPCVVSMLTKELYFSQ
Outline: (§2)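 SKBR3 cells seeded at 10^4 per well and exposed to compounds at 20 µM for 24 h. Controls run with and without 0.2% DMSO. Caspase-3/7 activity measured in homogeneous lysates with Caspase-Glo 3/7 reagent as luciferase luminescence.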

Caspase-3 (Homo sapiens) = molecular target: T2, Caspase-3 (Homo sapiens) (UniProt P42574); test: Increase in caspase 3 activation in human SKBR3 cells at 20 uM after 24 hrs; format: cell-based; conditions: SK-BR-3; outline: as §2
T2 sequence (whole entry): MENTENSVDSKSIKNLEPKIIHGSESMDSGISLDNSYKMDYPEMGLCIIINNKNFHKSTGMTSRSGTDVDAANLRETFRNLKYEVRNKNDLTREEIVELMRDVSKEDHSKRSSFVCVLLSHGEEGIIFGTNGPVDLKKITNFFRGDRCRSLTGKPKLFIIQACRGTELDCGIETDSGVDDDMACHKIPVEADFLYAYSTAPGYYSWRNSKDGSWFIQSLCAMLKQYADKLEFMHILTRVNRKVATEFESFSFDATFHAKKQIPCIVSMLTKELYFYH

PC-3 = test: Antiproliferative activity against human PC3 cells after 72 hrs; format: functional, cell-based; conditions: PC-3, 72 h
HT-29 = test: Antiproliferative activity against human HT29 cells after 72 hrs; format: functional, cell-based; conditions: HT-29, 72 h; outline: as §1
LNCaP = test: Antiproliferative activity against human LnCAP cells after 72 hrs; format: functional, cell-based
BT-474 [5] = test: Antitumor activity against human BT474 cells xenografted in gamma C null NOG/SCID mouse assessed as reduction in tumor volume at 60 mg/kg, ip after 44 days; format: functional; parameters: scale not given: the % may be the effect or the level left; conditions: route intraperitoneal
Outline: (§3)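 5 × 10^6 BT474 cells in Matrigel injected subcutaneously into the mammary gland of NOG/SCID mice. Once xenografts were established (10–15 days), mice got intraperitoneal doses in 0.9% NaCl every 3 days; controls got vehicle on the same schedule. Tumours measured by caliper, volume = 0.52(length × width²), five mice per group, percent volume change at day 44.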

BT-474 [6] = test: Antitumor activity against human BT474 cells xenografted gamma C null NOG/SCID mouse assessed as reduction in tumor volume at 20 mg/kg, ip after 44 days; format: functional; parameters: scale not given: the % may be the effect or the level left; conditions: route intraperitoneal; outline: as §3

SMILES	ΔTm (DNA [1])	ΔTm (DNA [2])	pIC50 (BT-474 [3])	pIC50 (SK-BR-3)	pIC50 (T47D)	Tm (DNA [4])	Activity (Caspase-7 (Homo sapiens))	ΔTm (DNA [4])	Activity (Caspase-3 (Homo sapiens))	pIC50 (PC-3)	pIC50 (HT-29)	pIC50 (LNCaP)	Activity (BT-474 [5])	Activity (BT-474 [6])
N=C(N)NCCCCCCNCc1ccc2ccc3cccc4ccc1c2c34	34.1 °C	12 °C	4.53	5.32	5.66	> 100 °C	–	–	–	–	–	–	–	–
NCc1ccccc1 [BENZYLAMINE]	0.1 °C	0 °C	–	< 4.40	–	–	inactive	0 °C	inactive	–	–	–	–	–
N=C(N)NCc1ccc2ccc3cccc4ccc1c2c34	19 °C	6 °C	4.47	4.96	4.36	–	–	8.1 °C	–	4.36	4.40	4.03	–	–
N=C(N)NCCCCNCc1ccc2ccc3cccc4ccc1c2c34	34.2 °C	12 °C	4.79	5.72	5.66	> 100 °C	Active	–	Active	5.10	4.51	5.03	73%	32%
NCc1c2ccccc2cc2ccccc12	9 °C	1 °C	–	4.59	–	–	inactive	3 °C	inactive	–	–	–	–	–
NCCCCNCc1c2ccccc2cc2ccccc12	26 °C	8 °C	–	5.48	–	–	–	13.1 °C	–	–	–	–	–	–
NCc1cccs1	0 °C	0 °C	–	< 4.40	–	–	–	0.1 °C	–	–	–	–	–	–
N=C(N)NCc1cccs1	0 °C	0 °C	4.02	< 4.40	4.07	–	–	0.1 °C	–	< 4.00	< 4.00	4.19	–	–
N=C(N)NCCCNCCCCNCCCNCc1ccc2ccc3cccc4ccc1c2c34	39.1 °C	16 °C	4.46	4.60	5.10	> 100 °C	inactive	–	inactive	–	–	–	–	–
N=C(N)NCCCCNCc1c2ccccc2cc2ccccc12	28.1 °C	9 °C	4.84	5.64	4.51	–	–	15.1 °C	–	4.86	4.10	4.55	–	–
NCc1ccc2c(c1)Cc1ccccc1-2	0.1 °C	0 °C	–	< 4.40	–	–	inactive	1 °C	inactive	–	–	–	–	–
N=C(N)NCc1ccc2c(c1)Cc1ccccc1-2	1 °C	0 °C	4.72	4.80	5.16	–	–	0 °C	–	4.62	4.49	4.56	–	–
N=C(N)NCc1ccccc1	0.1 °C	0 °C	4.32	< 4.40	4.08	–	inactive	0.1 °C	inactive	< 4.00	< 4.00	4.36	–	–
CN1CCN(c2ccc3[nH]c(-c4ccc5[nH]c(-c6ccc(O)cc6)nc5c4)nc3c2)CC1	25.1 °C	12 °C	–	–	–	–	–	9 °C	–	–	–	–	–	–
N=C(N)NCc1c2ccccc2cc2ccccc12	15 °C	4 °C	4.72	5.72	4.53	–	Active	6.1 °C	Active	5.00	< 4.00	5.46	–	–
CCBr	21 °C	5 °C	–	–	–	–	–	8.1 °C	–	–	–	–	–	–
NCc1ccc2ccc3cccc4ccc1c2c34	15 °C	3 °C	–	4.92	–	–	–	5 °C	–	–	–	–	–	–
NCCCCNCc1ccc2ccc3cccc4ccc1c2c34	32.1 °C	10 °C	–	5.38	–	–	–	20.2 °C	–	–	–	–	–	–

Source: ChEMBL document CHEMBL1138355, “Amine-guanidine switch: a promising approach to improve DNA binding and antiproliferative activities” (J Med Chem, 2007)
